Measurements from article PMC11261800 (Heliyon, 2024).

Tested on: HaCaT cells
Test: Proliferation of HaCaT keratinocytes, CCK-8
Type: cell-based, human
Conditions: 100 μM, positive control, 72 h, 0.4 % serum
Summary of the method: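 HaCaT keratinocytes, grown at 37 °C in DMEM with 10 % (v/v) FBS, were seeded at 5 × 10^3 cells/well and cultured for 24 h. They were then serum-starved for 24 h in DMEM with 0.4 % serum and exposed to test sample in the same medium for 72 h. After 2 h in 10 % CCK-8, A450 was read. Proliferative activity = (A2−A1)/(A3−A1) × 100 %, against untreated cells and cell-free blank; mean ± SD, n = 3.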

B1: Epidermal growth factor (protein, UniProt P01133 23-1207, looked up)
Pro-epidermal growth factor: PQHWSCPEGTLAGNGNSTCVGPAPFLIFSHGNSIFRIDTEGTNYEQLVVDAGVSVIMDFHYNEKRIYWVDLERQLLQRVFLNGSRQERVCNIEKNVSGMAINWINEEVIWSNQQEGIITVTDMKGNNSHILLSALKYPANVAVDPVERFIFWSSEVAGSLYRADLDGVGVKALLETSEKITAVSLDVLDKRLFWIQYNREGSNSLICSCDYDGGSVHISKHPTQHNLFAMSLFGDRIFYSTWKMKTIWIANKHTGKDMVRINLHSSFVPLGELKVVHPLAQPKAEDDTWEPEQKLCKLRKGNCSSTVCGQDLQSHLCMCAEGYALSRDRKYCEDVNECAFWNHGCTLGCKNTPGSYYCTCPVGFVLLPDGKRCHQLVSCPRNVSECSHDCVLTSEGPLCFCPEGSVLERDGKTCSGCSSPDNGGCSQLCVPLSPVSWECDCFPGYDLQLDEKSCAASGPQPFLLFANSQDIRHMHFDGTDYGTLLSQQMGMVYALDHDPVENKIYFAHTALKWIERANMDGSQRERLIEEGVDVPEGLAVDWIGRRFYWTDRGKSLIGRSDLNGKRSKIITKENISQPRGIAVHPMAKRLFWTDTGINPRIESSSLQGLGRLVIASSDLIWPSGITIDFLTDKLYWCDAKQSVIEMANLDGSKRRRLTQNDVGHPFAVAVFEDYVWFSDWAMPSVMRVNKRTGKDRVRLQGSMLKPSSLVVVHPLAKPGADPCLYQNGGCEHICKKRLGTAWCSCREGFMKASDGKTCLALDGHQLLAGGEVDLKNQVTPLDILSKTRVSEDNITESQHMLVAEIMVSDQDDCAPVGCSMYARCISEGEDATCQCLKGFAGDGKLCSDIDECEMGVPVCPPASSKCINTEGGYVCRCSEGYQGDGIHCLDIDECQLGEHSCGENASCTNTEGGYTCMCAGRLSEPGLICPDSTPPPHLREDDHHYSVRNSDSECPLSHDGYCLHDGVCMYIEALDKYACNCVVGYIGERCQYRDLKWWELRHAGHGQQQKVIVVAVCVVVLVMLLLLSLWGAHYYRTQKLLSKNPKNPYEESSRDVRSRRPADTEDGMSSCPQPWFVVIKEHQDLKNGGQPVAGEDGQAADGSMQPTSWRQEPQLCGMGTEQGCWIPVSSDKGSCPQVMERSFHMPSYGTQTLEGGVEKPHSLLSANPLWQQRALDPPHQMELTQ
modifications: Pro-epidermal growth factor
For B1, the “cell viability (proliferation of HaCaT keratinocytes)” value was 106.76%.
